# Reference: ChEMBL document CHEMBL2406992, “Validation of inhibitors of an ABC transporter required to transport lipopolysaccharide to the cell surface in Escherichia coli” (2013)
# Calls of active or inactive are those of the source. No cut-off for these calls is given here.
# What was measured:
# Escherichia coli [1] = assay: Antibacterial activity against Escherichia coli NR698 assessed as growth inhibition after 24 hrs by microdilution method; type: functional; details: NR698, 24 h
# Escherichia coli [2] = assay: Antibacterial activity against Escherichia coli MC4100 assessed as growth inhibition after 24 hrs by microdilution method; type: functional; details: MC4100, 24 h
# Escherichia coli [3] = assay: Inhibition of Escherichia coli MC4100 LptBFGC overexpressed in Escherichia coli BL21 (deltaDE3) assessed as inorganic phosphate release at 100 uM after 5 mins by molybdate method
# Procedure, shortened: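 Detergent-purified LptBFGC, 0.2 μM in 50 mM Tris-HCl pH 8.0, 500 mM NaCl, 10% glycerol, 0.05% DDM. Preincubated 5 min at 25 °C with 100 μM inhibitor (2% DMSO final). Reaction started with 0.5 mM ATP at 25 °C and stopped in the linear range with 12% SDS. Phosphate was measured by modified molybdate method, relative to uninhibited DMSO control.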
# Escherichia coli [4] = assay: Inhibition of Escherichia coli MC4100 His6-tagged LptB overexpressed in Escherichia coli BL21 (deltaDE3) assessed as inorganic phosphate release at 100 uM after 5 mins by molybdate method
# Procedure, shortened: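 Single-point assay. Purified His-LptB (7 μM) in 50 mM Tris-HCl pH 8.0, 500 mM NaCl, 10% glycerol was preincubated 5 min at 25 °C with 100 μM inhibitor (2% DMSO final). Started with 1 mM ATP at 25 °C and quenched in the linear range with 12% SDS. Released phosphate was read by molybdate absorbance, relative to a DMSO control.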
# Escherichia coli [5] = assay: Selectivity ratio of IC50 for Escherichia coli MC4100 LptBFGC to IC50 for Escherichia coli MC4100 His6-tagged LptB
# Escherichia coli [6] = assay: Inhibition of Escherichia coli MC4100 LptBFGC overexpressed in Escherichia coli BL21 (deltaDE3) assessed as inorganic phosphate release after 5 mins by molybdate method
# Procedure, shortened: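 LptBFGC was expressed from an LptCAB-His6 plasmid in BL21(λDE3) (50 μM IPTG, 2 h, 37 °C) and purified in DDM. Assayed at 0.2 μM in 50 mM Tris-HCl pH 8.0, 500 mM NaCl, 10% glycerol, 0.05% DDM. Varying inhibitor (2% DMSO) was preincubated 5 min at 25 °C, then ATP was added. Quenched in the linear range with SDS. Molybdate phosphate read-out, normalized to DMSO.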
# Escherichia coli [7] = assay: Inhibition of Escherichia coli MC4100 His6-tagged LptB overexpressed in Escherichia coli BL21 (deltaDE3) assessed as inorganic phosphate release after 5 mins by molybdate method
# Procedure, shortened: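 His-tagged LptB, Ni-NTA and size-exclusion purified, at 7 μM in 50 mM Tris-HCl pH 8.0, 500 mM NaCl, 10% glycerol. Varied inhibitor concentrations (DMSO, 2% final) were preincubated 5 min at 25 °C, then ATP was added at 25 °C. Stopped within the linear range with an equal volume of 12% SDS. Phosphate was read by modified molybdate absorbance and normalized to the DMSO control.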
Structure (SMILES),MIC (Escherichia coli [1]) [µM],MIC (Escherichia coli [2]) [µM],inhibition (Escherichia coli [3]),inhibition (Escherichia coli [4]),Ratio IC50 (Escherichia coli [5]),inhibition (Escherichia coli [6]),inhibition (Escherichia coli [7])
O=C1NC(=O)c2c1c(-c1ccccc1Cl)cc1[nH]c3ccc(O)cc3c21,25,> 100,–,–,–,–,–
O=C1NC(=O)c2c1c(-c1ccccc1Br)cc1[nH]c3ccc(O)cc3c21,12.5,> 100,Active,Active,–,–,–
Cn1c2cc(OCCCN3CCCC3)c(O)cc2c2c3c(c(-c4ccccc4Cl)cc21)C(=O)NC3=O,100,> 100,Active,Active,–,–,–
O=C1NC(=O)c2c1c(-c1c(Cl)cccc1Cl)cc1[nH]c3ccc(O)cc3c21,12.5,> 100,–,–,6,Dose-dependent effect,Dose-dependent effect
CSc1ccccc1-c1cc2[nH]c3ccc(O)cc3c2c2c1C(=O)NC2=O,25,> 100,Active,Active,–,–,–
CN(C)CCCOc1cc2c(cc1O)c1c3c(c(-c4ccccc4Cl)cc1n2C)C(=O)NC3=O,25,> 100,Active,Active,–,–,–
O=C1NC(=O)c2c1c(-c1ccccc1Cl)cc1c2c2cc(O)c(OCCCN3CCCC3)cc2n1CCO,100,> 100,Active,Active,–,–,–
Cn1c2cc(S(=O)(=O)CCCN3CCCC3)c(O)cc2c2c3c(c(-c4ccccc4Cl)cc21)C(=O)NC3=O,50,> 100,Active,Active,–,–,–
